# From PubChem
# An excerpt weighted towards active compounds, which were near 7.1% of everything screened.
# bCat KO growth – primary screen for growth suppressors in beta-catenin knockout HCT116 cells (colon tumor, human); HCT116 beta-catenin knockout viability, CellTiter-Glo, 60 h; active compounds read low; AID 818, 2007; viability, % at 10 µM; hit rate 1.5% among 140,000;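 active = viability at or under a set limit, the compound median less 4 SD, cut at about 6% in these data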;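 note: 0% = Hyamine 1622 control at 20 µM and 100% = untreated cell control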
# HUVEC inhibit – inhibitors of HUVEC proliferation, primary screen, cell-based, 384-well; CellTiter-Glo luminescence, 72 h; active compounds read low; viability, % at 10 µM (by protocol); hit rate 1.1% among 86,000;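 active = viability at or below 30%; inactive = viability above 30%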;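 note: 100% = median luminescence of DMSO-only cell control wells on each plate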
# H69AR growth 86K – proliferation blockers of H69AR lung cancer cells, primary screen, cell-based, human, 86K library; hit rate 6% among 85,000; viability, % at 10 µM; H69AR lung tumor viability, ATP luminescence, 72 h; active compounds read low; AID 598, 2007;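 active = viability at or below 40%; inactive = viability above 40%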;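 note: multidrug resistant small cell line overexpressing MRP-1 efflux transporter; 100% = mean luminescence of untreated control wells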
# HCT116 PTEN-null – growth suppression of PTEN-null HCT116, primary screen, cell-based, CellTiter-Glo; hit rate 1.2% among 140,000; HCT116 PTEN-null viability, 60 h; active compounds read low; viability, % at 10 µM; AID 827, 2007;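 active = viability at or below a set limit, 4 SD under the median of all tested compounds, cut at about 3.7% in these data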;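 note: PTEN knockout HCT116 line with beta catenin targeted HCT116 as companion control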
# Fibroblast inh – antiproliferative effect on LL 47 fibroblasts – human, LL 47 cells, CellTiter-Glo luminescence, primary screen; LL 47 human lung fibroblast viability, ATP luminescence; active compounds read low; hit rate 1.1% among 85,000; viability, % at 10 µM;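 active = viability at or below 50% in the single dose screen; inactive = viability above 50%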;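 note: compound exposure lasted 72 h before the ATP readout; 100% = median luminescence of untreated cell-only wells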
#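 Test system: LL 47 human lung fibroblasts; Quantity: 1,150 cells/well; Buffer or medium: IMEM plus 15% FBS; Dosing: tenfold compound dosing solution, DMSO at 0.1%; Timing: overnight cell rest, 72 h compound treatment at 37 °C; Detection: ATP-based CellTiter-Glo luminescent readout; Read-out basis: viability percentage against median untreated-cell control; Controls: cell-only wells, no compound.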
# Cav3 T inh – Cav3.2 calcium influx blockers – cell-based, Fluo-4 calcium fluorescence, FDSS, MLSMR library, primary screen | Voltage-dependent T-type calcium channel subunit alpha-1H (Homo sapiens), O95180 | Cav3.2-expressing cells; active compounds read low | B-score at 10 µM | hit rate 4% among 100,000 | AID 449739, 2010;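 active = single-dose well whose peak fluorescence ratio is a statistical outlier from its plate by either plate-standardised score or position-corrected B-score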
# Starred values were filed as active, the others as inactive; · = no result given.
SMILES,bCat KO growth,HUVEC inhibit,H69AR growth 86K,HCT116 PTEN-null,Fibroblast inh,Cav3 T inh
Cc1nn(Cc2ccccc2)c(C)c1C(=O)OCC(=O)c1cc(C)n(C2CC2)c1C,64,96,80,76,96,-4.8*
Cc1ccc2c(c1)N(CCC(=O)NCC1COc3ccccc3O1)C(=O)CO2 (centres undefined),102,102,86,98,104,-2.8
CCCC1=C(C(=O)OCC)C(c2cc(Cl)cc(OC)c2OCC(=O)OCC)NC(=O)N1 (centres undefined),90,91,77,94,91,-5.2*
COc1cccc(CNc2ccc(N3CCC(C)CC3)cc2)c1OC,59,93,14*,74,99,-7.7*
COc1ccccc1/C=N\N=C(\N)c1ccccn1,89,·,·,97,·,·
O=C(CC1N=C2c3ccccc3N=C(SCc3ccc(F)cc3)N2C1=O)NCc1ccco1 (centres undefined),79,64,38*,77,93,-1.5
Cc1ccc(OCc2ccc(C(=O)O)o2)c([N+](=O)[O-])c1,95,·,·,96,·,·
Cc1cc(C)n(CC(O)CN2c3ccccc3Sc3ccccc32)n1 (centres undefined),88,60,75,66,85,-6.3*
COc1c(N2CCN(C(=S)NCc3ccccc3)C(C)C2)c(F)cc2c(=O)c(C(=O)O)cn(C3CC3)c12 (centres undefined),13,108,2.5*,13,98,2.8*
Cc1ccc2cc(CN(Cc3ccc(F)cc3)Cc3nnnn3C3CCCC3)c(=O)[nH]c2c1,84,64,36*,71,101,-1
C=CCN(CC=C)S(=O)(=O)c1ccc2nc(NC(=O)C3CCCO3)sc2c1 (centres undefined),79,·,·,82,·,·
CC1Oc2ccccc2OC1(O)c1ccc2ccccc2n1 (centres undefined),89,·,·,95,·,·
CCc1cccc(NC2c3ccccc3C(=O)N2c2ccc(C)cn2)c1 (centres undefined),76,98,74,77,84,-4.4*
CCOC(=O)N1CCN(C(=O)COc2cccc3c2CCN(Cc2ccc(F)cc2)C3=O)CC1,98,·,·,99,·,·
Cc1ccc(-n2c(SCC(=O)Nc3ccc4cn[nH]c4c3)nnc2-c2ccco2)cc1,89,82,32*,88,82,-0.26
CCc1ccc(-c2cn(-c3nc(C)cc(C)n3)c(=N)o2)cc1,70,59,1.2*,61,84,-0.027
CCn1c(COc2ccccc2)nnc1SCC(=O)Nc1cc(C)ccc1OC,85,110,91,82,100,-1.3
CC(=O)N/C(=N\OCc1ccccc1Cl)c1nonc1NC(C)=O,93,·,·,95,·,·
CN(C)CCCNC(NC(=O)c1cccs1)C(Cl)(Cl)Cl (centres undefined),97,·,·,107,·,·
N#CC1=C(N)Oc2cc(O)ccc2C1c1ccccc1 (centres undefined),85,84,64,76,89,-2.7
Cc1cc(C)cc(NC(=O)CSc2nnc(Cc3cccn3C)n2-c2ccc(F)cc2)c1,54,82,72,47,90,-13*
O=C(Nc1nc2ccc(SC(F)F)cc2s1)c1ccc(NS(=O)(=O)c2ccc(F)c(F)c2)cc1,72,·,·,58,·,·
N#Cc1ccc(NC(=O)COC(=O)CCNS(=O)(=O)c2ccccc2)cc1,97,·,·,105,·,·
COCn1ccnc1C(O)(c1ccc(OC)cc1)c1ccc(OC)cc1,96,·,·,107,·,·
Cc1csc(SCC(=O)c2cc(C)n(Cc3cccs3)c2C)n1,75,56,86,70,98,-4*
SMILES,bCat KO growth,HUVEC inhibit,H69AR growth 86K,HCT116 PTEN-null,Fibroblast inh,Cav3 T inh
CC(C)C1C(C#N)=C(N)Oc2n[nH]c(-c3ccc4ccccc4c3)c21 (centres undefined),25,40,16*,25,62,-0.88
COc1ccc(-c2cc(C(=O)Nc3cc(C)n(Cc4ccc(Cl)cc4)n3)no2)cc1OC,78,46,14*,70,106,-1.8
COc1ccc(OC)c(NS(=O)(=O)c2ccc(SC)cc2)c1,22,62,14*,27,84,-3.2
CSc1nnc2c3ccccc3n(Cc3ccccc3)c2n1,55,46,49,52,72,-1
CN(C)CCNS(=O)(=O)c1ccc(N2CCN(c3ccc(F)cc3)CC2)c([N+](=O)[O-])c1,51,·,·,69,·,·
Clc1ccccc1-c1ccc(/C=N/n2cnnc2)o1,105,33,88,116,90,0.14
Cc1ccc(-c2cc(N)n(Cc3ccc(Cl)cc3)n2)cc1,30,·,·,47,·,-5*
Cc1cc(C)n2c(Br)c(CSc3nc4ccccc4s3)nc2n1,77,·,·,86,·,·
c1ccc(-c2ccc3c(c2)c2c4n3CCN=C4CCC2)cc1,20,28*,24*,25,75,0.087
Cc1ccc2cc(C)c3nnc(SCC(=O)Nc4nc5c(s4)CCCC5)n3c2c1,85,·,·,90,·,-1.6
O=C(NC1CCCC1)c1sc(=S)n2c1[nH]c(=O)c1ccccc12,69,64,22*,69,96,-2.9
O=C(CNC(=S)N(Cc1ccccc1)Cc1cccnc1)NC1CCCCC1,83,·,·,85,·,·
CCc1cccc(CC)c1NC(=S)NCCc1c(C)[nH]c2ccc(C)cc12,6,·,·,2.6*,·,·
C#CC[N+](C)(C)CCCCCCCCCCCC,1.4*,·,·,1.7*,·,·
Cc1ccccc1C(=O)OC1OC(=O)C(Cl)=C1N1CCOCC1 (centres undefined),95,·,·,91,·,·
CCOC(=O)c1c(C)[nH]c(C(=O)OC/C(O)=C(\C#N)c2nc3ccccc3[nH]2)c1C,87,9.2*,57,79,112,-1.6
CCO[C@@H]1OC(C(=O)N2CCN(C)CC2)=C[C@H](c2coc3ccccc3c2=O)[C@H]1CCCO,·,·,·,·,·,0.29
COc1cccc(OCC(=O)O/N=C(\N)c2ccc(OC)c(OC)c2)c1,86,·,·,86,·,·
COc1ccccc1N1CCN(c2ccc(-c3ccccc3)nn2)CC1,13,40,19*,10,50*,-1.9
COc1ccc(CN2CCn3ncc(C(=O)Nc4cccc(C)c4)c3C2=O)cc1,93,91,99,94,109,-5.5*
O=C(CSCc1ccccc1)N/N=C/c1ccccc1OCc1ccccc1,94,·,·,103,·,-2.5
Cc1cc(C)c(NC(=O)CO/N=C2\CCCc3nonc32)c(C)c1,82,·,·,92,·,·
CCCC(=O)NC(=S)Nc1ccc(NC(=O)C(C)C)c(OC)c1,100,·,·,106,·,·
CCOC(=O)c1cnc(-n2nc(C)cc2C)nc1Nc1ccc(C)cc1,58,·,·,71,·,·
C=CCNC(=O)c1c(Cl)nc(C)c([N+](=O)[O-])c1C,94,·,·,84,·,·
